Screening data as filed in PubChem.
UPR XBP1 act: activators of adaptive XBP1 UPR arm, primary screen, cell-based, CHO-XBP1 luciferase reporter, luminescence, uHTS; IRE1-XBP1 UPR activation; percent of tunicamycin response, DMSO as zero; activation, % at 20 µM; 0.33% of 330,000 active; AID 463104, 2010;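 active = versus positive control, 20 µM dose yields 30% or more activation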;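 note: 100% = tunicamycin at 10 µg/mL and 0% = DMSO only wells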
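Test system: CHO-XBP1 luciferase reporter cells | Buffer or medium: Serum-containing F12 medium, 10% FBS | Schedule: 6 h compound exposure at 37 °C, 5% CO2 | Detection: Steady-Glo luciferase glow luminescence, 10 min after reagent addition | Read-out basis: Activation, % of tunicamycin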
CHOP inh: inhibitors of CHOP promoter induction, primary screen, cell-based, unfolded protein response, luciferase reporter. CHO-K1 CHOP-promoter luciferase, tunicamycin-induced, 15-18 h. inhibition, % at 10 µM. 3.8% of 220,000 active. AID 2732, 2010;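 active = compounds that reduced the stress-induced luciferase reporter signal by more than about 70% of percent inhibition, limit read from the data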;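 note: 0% = tunicamycin plus vehicle and 100% = wells without tunicamycin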
Dynein transport: inhibitors of GR-EGFP nuclear translocation, primary screen, dynein cargo transport inhibitor project, imaging, high-content, 3617.4 mouse cells. z-score, hits read low. test concentration mostly 20 µM; stimulated with dexamethasone, 1 µM; active compounds read low. 0.47% of 220,000 active;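 active = plate z-score of nuclear minus cytoplasmic receptor signal below a set negative limit, without overly bright fluorescence or cell loss, cut at about -3.5 in these data, passing the limit was not always enough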;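 note: z-score of nuclear minus cytoplasmic ring GR-EGFP intensity difference per well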
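Buffer or medium: Induction medium lacking tetracycline, stripped serum | Also added: Dexamethasone agonist, 1.0 µM final, for 30 min | Timing: 48 h induction, 1 h compound, 30 min dex at 37 °C | Detection: Formaldehyde fixation, Hoechst nuclear stain, 10x automated fluorescence imaging | Measure: Nuclear versus cytoplasmic GR-EGFP signal, averaged per well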
UPR CHOP act: activators of apoptotic CHOP UPR arm, primary screen, cell-based, CHO-CHOP luciferase reporter, luminescence, uHTS. activation, % at 10 µM. UPR activation; percent of tunicamycin response over DMSO baseline. 0.34% of 330,000 active;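 active = at 10 µM dose, activation of 40% or more, normalized to positive control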;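 note: 100% = tunicamycin at 10 µg/mL and 0% = DMSO alone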
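Evaluation: % reporter activation, DMSO baseline versus tunicamycin full activation; System: CHO-CHOP luciferase reporter cell line; Input: 500 cells/well; Incubation: 6 h compound treatment, 37 °C; Measured by: Steady-Glo luciferase luminescence; Dosing: one dose, 10 µM in 0.5% DMSO; Buffer or medium: F12 medium, 10% FBS; Benchmarks: positive tunicamycin 10 µg/mL, negative DMSO alone.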
Lmaj promast: Leishmania major promastigote growth inhibition, primary screen. Leishmania major promastigotes, resazurin fluorescence viability. inhibition, % at 10 µM. 9% of 200,000 active. AID 1063, 2008; in the data active = inhibition above about 50%;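 note: promastigotes grown with compound for 44 hours at 28 °C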
T cruzi repl: inhibitors of intracellular T. cruzi growth, primary screen, luminescence, NIH3T3 host cells. inhibition, % (concentration not given with the values). T. cruzi beta-gal in NIH3T3, 90 h. 1.4% of 300,000 active. AID 1885, 2009;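 active = mean inhibition across valid replicates above about 55%, limit read from the data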;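 note: signal also drops with host cell toxicity which is not excluded here; 0% = plate median of DMSO wells and 100% = zero luminescence signal; higher percent means less beta-gal luminescence so fewer parasites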
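Assay system: NIH/3T3 host cells with β-galactosidase reporter T. cruzi; input: 5,000 host fibroblasts per well; compound: single 50 nL compound addition per well in DMSO; timing: ≥90 h infection period, 3 h prior cell attachment; measured by: GalScreen β-gal luminescence, detergent lysis, 60 min; evaluation: percent inhibition of parasite-derived β-gal signal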
Numbers without * were called inactive. This is one part of a sample in which hits are shown more often than they occur.

`CCOC(=O)c1oc2ccc(CNC3CCCCC3)c(Cl)c2c1C` gave UPR XBP1 act -0.1, CHOP inh 26.9, Dynein transport 0.475, UPR CHOP act -1.6, Lmaj promast 95.8* and T cruzi repl 74.1*.
Screening CCOC(=O)c1ccc2c(c1)N(CC)/C(=C\C=C1/SC(=S)N(CC)C1=O)N2CC returned Dynein transport -6.03* and Lmaj promast -3.5.
Screening O=C(OC(c1ccc(NS(=O)(=O)c2ccccc2)cc1)(C(F)(F)F)C(F)(F)F)c1ccccc1 returned UPR XBP1 act 3.4, CHOP inh 92.3*, Dynein transport 0.087, UPR CHOP act 1.8, Lmaj promast 100.0* and T cruzi repl 6.9.
`CCOc1ccccc1CN1CCN(C/C=C/c2ccc(OC)cc2)CC1CCO` (configuration not stated) gave UPR XBP1 act 0.1, CHOP inh -0.3, Dynein transport 2.56, UPR CHOP act -2.5, Lmaj promast 30.4 and T cruzi repl 14.4.
Screening Cc1oc2c(cc(NS(=O)(=O)c3ccc4c5c(cccc35)C(=O)N4)c3ccccc32)c1C(=O)OC(C)C returned UPR XBP1 act -0.2, CHOP inh 57.7, Dynein transport -0.916, UPR CHOP act 0.3, Lmaj promast 57.8* and T cruzi repl 51.5.
For O=C(Nc1ccc(F)cc1)NC1(C(=O)NCc2ccc3c(c2)OCO3)CCCCC1 the results were UPR XBP1 act -3.4, CHOP inh 8.5, Dynein transport -0.669, UPR CHOP act 0.7, Lmaj promast 91.1* and T cruzi repl -3.2.
`COc1ccccc1NS(=O)(=O)c1cc(NC(=O)COc2ccccc2)ccc1N1CCOCC1` gave UPR XBP1 act -1.3 and UPR CHOP act 3.5.
Screening COc1ccc(C(=O)Nc2ccc(Cl)c(S(=O)(=O)Nc3ccccc3OC)c2)cc1 returned UPR XBP1 act -2.1, CHOP inh 48.2, Dynein transport 1.83, UPR CHOP act -1.2, Lmaj promast 38.6 and T cruzi repl 17.7.
CC1=C(C(=O)OC(C)C)C(c2ccc(N(C)C)cc2)C2=C(CC(C)(C)CC2=O)N1 (configuration not stated) was read as UPR XBP1 act 3.6, CHOP inh 27.8, Dynein transport 0.811, UPR CHOP act 10.0, Lmaj promast 22.7 and T cruzi repl -8.5.
Screening CC(C)NC(=O)CSc1nc2ccccc2n1-c1ccccc1 returned UPR XBP1 act -1.6, CHOP inh 13.4, Dynein transport 0.613, UPR CHOP act -2.9, Lmaj promast 3.0 and T cruzi repl -2.3.
For Cc1cccc2c(=O)cc(C)n(Cc3ccccc3)c12 the results were UPR XBP1 act -1.9, CHOP inh 31.3, Dynein transport 0.151, UPR CHOP act 1.2, Lmaj promast 59.2* and T cruzi repl 3.7.
`COC(=O)COc1cccc(NC(=O)c2ccccc2)c1` gave UPR XBP1 act -1.0, CHOP inh 11.8, Dynein transport -1.27, UPR CHOP act -0.5, Lmaj promast -3.7 and T cruzi repl -7.7.
For Cc1cc2c3c(c1)C1(SCC(=O)N1c1ccc(F)cc1)C(=O)N3C(C)(C)CC2C (configuration not stated) the results were UPR XBP1 act -1.1, CHOP inh 7.0, Dynein transport -0.231, UPR CHOP act -1.2, Lmaj promast 61.1* and T cruzi repl 2.4.
Screening COc1cc(/C=C/C(=O)c2c(O)cc(C)oc2=O)cc(OC)c1O returned UPR XBP1 act 2.7, CHOP inh 18.3, Dynein transport -0.174, UPR CHOP act 4.1, Lmaj promast 97.1* and T cruzi repl 6.9.
Screening CCCCn1nc(C(=O)NC2=NCCS2)c2ccccc2c1=O returned UPR XBP1 act -3.1, CHOP inh 17.0, Dynein transport 4.86, UPR CHOP act -0.8, Lmaj promast 3.5 and T cruzi repl -5.1.
`CS/C(=N\S(=O)(=O)c1cccs1)Nc1ccc(Br)cc1F` gave UPR XBP1 act -2.0, CHOP inh -3.4, Dynein transport -0.39, UPR CHOP act -0.5, Lmaj promast -3.7 and T cruzi repl -21.8.
For COc1ccc(CNC(=O)c2nccnc2CO)cc1 the results were UPR XBP1 act -2.3, UPR CHOP act -1.1 and T cruzi repl -3.3.
